The IC50 is the concentration that inhibits the measured activity by half. Higher therefore signals a need for much substance.

The source of these data is ChEMBL document CHEMBL3877271, “Antagonizing STAT3 activation with benzo[b]thiophene 1, 1-dioxide based small molecules” (Eur J Med Chem, 2017).

Data set [1] in a line: Antiproliferative activity against human A549 cells after 72 hrs by MTT assay. Format: functional, cell-based. The note with it: A549, 72 h. The method in brief:
(§1)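 Cells in RPMI-1640 with 10% FBS, penicillin/streptomycin, 37 °C, 5% CO₂; seeded 3000-5000 cells/well, left overnight (16 h), then medium replaced with fresh medium holding serial dilutions in triplicate for 72 h. MTT read-out; viability = absorbance of treated/solvent control × 100%. Stattic served as reference.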

Data set [2] is described as follows: Antiproliferative activity against human MCF7 cells after 72 hrs by MTT assay. It counts as functional, cell-based. The note with it: MCF7, 72 h. The method in brief: as §1
Data set [3] can be described thus: Antiproliferative activity against human MDA-MB-231 cells after 72 hrs by MTT assay. The conditions noted are these: MDA-MB-231, 72 h. It counts as functional, cell-based. The method in brief:
as §1
In general terms: Formazan colour is commonly taken as a measure of viable cells.

Data set [4] in a line: Antiproliferative activity against human HCT116 cells after 72 hrs by MTT assay. It counts as functional, cell-based. The conditions noted are these: HCT-116, 72 h. The method in brief: as §1
Another data set relates to MCF7. As to the kind of experiment: Potency index, ratio of stattic IC50 to compound IC50 for human MCF7 cells. It counts as functional.
For the next data set, the system named is MDA-MB-231. Nature of the data set: Potency index, ratio of stattic IC50 to compound IC50 for human MDA-MB-231 cells. It counts as functional.
Another data set concerns A549. Nature of the data set: Potency index, ratio of stattic IC50 to compound IC50 for human A549 cells. It counts as functional.
Another data set deals with HCT-116. As to the kind of experiment: Potency index, ratio of stattic IC50 to compound IC50 for human HCT116 cells. Format: functional.
Data set [5] concerns the target Signal transducer and activator of transcription 3 (Homo sapiens) (UniProt P40763). As to the kind of experiment: Inhibition of STAT3 dimer DNA binding activity in human MDA-MB-231 nuclear extract at 5 uM preincubated for 24 hrs followed by addition of [32P]hSIE by electrophoretic mobility shift assay. The method in brief:
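Cells treated 24 h in fresh growth medium. Nuclear extracts of equal total protein incubated with ³²P-labelled hSIE oligonucleotide probe and resolved by EMSA; Stattic 5 µM as comparator.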
A general note: Mobility shift assays separate free from complexed probe on a gel.

The subject of a further data set is Mus musculus. As to the kind of experiment: Toxicity in ICR mouse implanted with mouse 4T1 cells assessed as body weight loss at 1 mg/kg, ip administered once in 4 days for 11 days measured daily during compound dosing. It counts as organism-based. The note with it: in vivo. The method in brief:
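4T1-bearing male ICR mice (5 weeks, 6/group), dosed i.p. with PBS/DMSO (8:2) vehicle control. Body weight recorded daily. BI% = (1 − mean treated/mean control body weight) × 100.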

The nature of data set [6]: Antitumor activity against mouse 4T1 cells implanted in ICR mouse assessed as tumor growth inhibition at 1 mg/kg, ip administered once in 4 days for 11 days measured on day 12 relative to control. The note with it: 4T1, ip, read-out: TGI. It counts as functional. The method in brief:
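Male ICR mice, 5 weeks old, inoculated with 2 × 10⁶ 4T1 cells at the right armpit. At 24 h, randomised into groups of 6 and dosed i.p.; vehicle PBS/DMSO (8:2) daily for 11 days. Killed day 12; tumours weighed; TI% = (1 − mean treated/mean control weight) × 100. Tumour p-STAT3 and STAT3 assessed by western blot.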

Calls of active or inactive are those of the source. The rule behind the calls is not given here.

Signal transducer and activator of transcription 3 (Homo sapiens), sequence (P40763 whole entry): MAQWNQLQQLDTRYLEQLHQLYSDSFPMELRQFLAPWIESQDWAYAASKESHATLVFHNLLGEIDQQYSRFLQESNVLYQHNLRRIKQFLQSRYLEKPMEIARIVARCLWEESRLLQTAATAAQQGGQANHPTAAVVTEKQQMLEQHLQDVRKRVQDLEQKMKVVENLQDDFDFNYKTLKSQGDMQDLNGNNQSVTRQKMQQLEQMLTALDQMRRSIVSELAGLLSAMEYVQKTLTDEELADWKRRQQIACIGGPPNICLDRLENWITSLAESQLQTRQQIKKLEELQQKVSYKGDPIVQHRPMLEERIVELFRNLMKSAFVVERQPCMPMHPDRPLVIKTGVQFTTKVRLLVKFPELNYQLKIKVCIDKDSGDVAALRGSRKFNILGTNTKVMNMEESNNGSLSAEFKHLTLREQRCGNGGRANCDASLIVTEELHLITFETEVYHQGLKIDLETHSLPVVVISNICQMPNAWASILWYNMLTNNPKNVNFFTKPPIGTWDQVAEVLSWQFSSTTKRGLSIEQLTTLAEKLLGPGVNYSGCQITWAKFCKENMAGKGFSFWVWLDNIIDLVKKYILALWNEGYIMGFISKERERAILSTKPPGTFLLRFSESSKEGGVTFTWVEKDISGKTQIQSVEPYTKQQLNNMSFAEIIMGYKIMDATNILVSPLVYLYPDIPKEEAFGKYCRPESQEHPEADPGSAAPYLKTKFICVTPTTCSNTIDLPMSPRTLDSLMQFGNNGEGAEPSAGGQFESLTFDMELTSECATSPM

Turning to `O=S1(=O)C=Cc2ccc(Nc3ccc(F)c(F)c3)cc21`, the IC50 in data set [1] was found to be 1550 nM; in data set [2], 2610 nM; in data set [3] it was 3050 nM; in data set [4], 3020 nM.
On to `O=S1(=O)C=Cc2ccc(Nc3ccc(Cl)cc3)cc21`, for which the half-inhibitory concentration (IC50) was found to be 2300 nM in data set [1], 2670 nM in data set [2], 6720 nM in [3] and 4440 nM in data set [4].
Turning to `O=S1(=O)C=Cc2cccc(Nc3ccc(Cl)c(Cl)c3)c21`, the concentration for half-maximal inhibition (IC50) in data set [1] was determined as 660 nM; in [2], 570 nM; in data set [3], 1360 nM; in data set [4], 680 nM.
Take `N#Cc1cccc(Nc2ccc3c(c2)S(=O)(=O)C=C3)c1`: the IC50 in [1], in [2], in data set [3] and in data set [4] was > 10000 nM throughout.
Take `COc1ccc(Nc2ccc3c(c2)S(=O)(=O)C=C3)cc1`: the IC50 in data set [1] was determined as 1220 nM; in data set [2], 1210 nM; in data set [3] it was 1400 nM; in data set [4], 1170 nM.
As to `Cc1ccc(Nc2cccc3c2S(=O)(=O)C=C3)cc1`, the half-maximal inhibitory concentration (IC50) in data set [1] was found to be 2680 nM; in data set [2], 1890 nM; in data set [3] it was 1560 nM; in data set [4], 4000 nM.
On to `O=S1(=O)C=Cc2ccc(Nc3ccc(Cl)c(Cl)c3)cc21`, for which the IC50 in data set [1] came to 3320 nM; in [2] it was 2230 nM; in [3] it was 890 nM; in data set [4], 2470 nM.
For `O=S1(=O)C=Cc2ccc(Nc3ccc(C(F)(F)F)cc3)cc21`, the IC50 in [1] was 1140 nM; in data set [2], 1270 nM; in data set [3], 1300 nM; in [4], 1340 nM.
Take `O=S1(=O)C=Cc2cccc(Nc3ccc(Cl)cc3)c21`: the “Ratio IC50” value in the data set with MCF7, with MDA-MB-231, in the data set with A549 and with HCT-116 was 1.4 - 7.2 each time. Moreover, the 50% inhibitory concentration (IC50) was 1040 nM in [1], 680 nM in data set [2], 1210 nM in data set [3] and 260 nM in data set [4].
As for `O=[N+]([O-])c1ccc2c(c1)S(=O)(=O)C=C2`, the IC50 in [1] was 4400 nM; in data set [2], 2360 nM; in data set [3] it was 1680 nM; in data set [4], 1080 nM. In addition, the inhibition result in data set [5] is “Active”.
With `O=S1(=O)C=Cc2cccc(Nc3ccc(F)c(F)c3)c21`, the half-maximal inhibitory concentration (IC50) in [1] came out at 2500 nM; in data set [2], 950 nM; in data set [3], 1890 nM; in data set [4], 680 nM.
`O=S1(=O)C=Cc2cccc(Nc3ccc(C(F)(F)F)cc3)c21`: the IC50 is 2440 nM in data set [1], 1820 nM in data set [2], 1200 nM in data set [3] and 1440 nM in data set [4].
As for `COc1cc(Nc2cccc3c2S(=O)(=O)C=C3)cc(OC)c1OC`, the 50% inhibitory concentration (IC50) in [1] stood at 950 nM; in [2], 930 nM; in data set [3], 990 nM; in data set [4], 1150 nM.
On to `O=S1(=O)C=Cc2ccc(Nc3cccc(C(F)(F)F)c3)cc21`, for which the IC50 in data set [1] stood at 1440 nM; in data set [2] it was 2500 nM; in data set [3], 1310 nM; in [4], 1370 nM.
As for `COc1ccc(Nc2cccc3c2S(=O)(=O)C=C3)cc1`, the IC50 in data set [1] is 2590 nM; in data set [2] it was 940 nM; in data set [3] it was 1040 nM; in data set [4] it was 1990 nM.
Take `O=S1(=O)C=Cc2ccc(Nc3cccc(OC(F)(F)F)c3)cc21`: the concentration for half-maximal inhibition (IC50) was found to be 1370 nM in data set [1], 2020 nM in [2], 2080 nM in [3] and 1980 nM in data set [4].
In the same order, the values of `Cc1cc(C)cc(Nc2cccc3c2S(=O)(=O)C=C3)c1` are 4800 nM, 8800 nM, 3120 nM and > 10000 nM.
For the compound `O=S1(=O)C=Cc2cccc(Nc3cccc(F)c3)c21`, the IC50 in data set [1] was determined as 2550 nM; in [2], 1120 nM; in data set [3], 1910 nM; in data set [4], 1220 nM.
Regarding `COc1ccccc1Nc1cccc2c1S(=O)(=O)C=C2`, the IC50 was 2590 nM in data set [1], 5100 nM in [2], 2400 nM in data set [3] and 5000 nM in data set [4].
With `COc1cccc2c1C(=O)c1c(O)c3c(c(O)c1C2=O)C[C@@](O)(C(=O)CO)C[C@@H]3O[C@H]1C[C@H](N)[C@H](O)[C@H](C)O1` [DOXORUBICIN], the Activity result in the data set on Mus musculus was “Toxic”. Further, in data set [6], the inhibition in vivo at 1 mg/kg was 67%.
`O=S1(=O)C=Cc2cccc(Nc3c(F)c(F)c(F)c(F)c3F)c21`: the IC50 was 3480 nM in data set [1], 2300 nM in [2], 4460 nM in [3] and 3370 nM in data set [4].
Take `O=S1(=O)C=Cc2cccc(Nc3ccccc3C(F)(F)F)c21`: the IC50 amounted to 4120 nM in [1], 8100 nM in data set [2], 3900 nM in [3] and 5950 nM in data set [4].
As for `O=S1(=O)C=Cc2cccc(Nc3cc(C(F)(F)F)cc(C(F)(F)F)c3)c21`, the IC50 in [1] was 3840 nM; in data set [2], 5110 nM; in data set [3], 3120 nM; in [4], 3600 nM.
In the same order, the values of `COc1cc(Nc2ccc3c(c2)S(=O)(=O)C=C3)cc(OC)c1OC` are 1880 nM, 2230 nM, 1430 nM and 1420 nM.
Consider `O=S1(=O)C=Cc2cccc(Nc3ccc(OC(F)(F)F)cc3)c21`, for which the IC50 in data set [1] came to 1570 nM; in [2], 2690 nM; in data set [3] it was 2100 nM; in data set [4], 2380 nM.
